Bioassay records from PubChem.
rRNA inh HTS – inhibitors of bacterial rRNA selective over humanized ribosomes | AID 720706 | 350,000 compounds, 1.6% hits | GFP signal change (wild-type ribosome), % (no concentration beside the values) | E. coli WT GFP vs humanized-ribosome RFP mutants, fluorescence, 24 h; active compounds read low; DMSO median 0, no signal -100;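 active means significant combined selectivity score with lowered wild-type GFP, culture density cut under 30%, mutant RFP and density less affected; inactive means any of these conditions unmet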
C2C12 statin – suppressors of simvastatin-induced myotoxicity in C2C12 myotubes; 330,000 compounds, 0.78% hits; rescue of ATP level, % at 7.49 µM; ATP luminescence, 48 h; scaled: DMSO 0, geranylgeraniol control 100;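 active means mean ATP rescue above about 67%, or every replicate alone reaching that limit, limit read from the data, passing the limit was not always enough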;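 further: myotubes were challenged with 10 µM simvastatin during compound exposure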
Cneo AK release – causes C. neoformans cell lysis; adenylate kinase release luminescence, 4 h; normalised: neutral wells 0, clomiphene wells 100; 360,000 compounds, 0.2% hits; lysis activity, % at 15 µM;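 active means mean lysis activity across replicates of at least 80%, whatever share of replicates individually reach that level; inactive means mean lysis activity below 80%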
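Material: C. neoformans cells | Amount: Yeast cell density of 5 × 10^6 cells/mL | Medium: Fresh YPD growth medium | Dosing: Single dose | Times: Static 4 h at 37 °C with compound, 1 h detection | Detection: AK luminescence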
S100A4 MyoIIA – blocks human S100A4 binding to myosin IIA peptide; P26447; S100A4/TAMRA-MyoIIA peptide fluorescence polarization; inhibition, % at 10.7 µM; 360,000 compounds, 0.14% hits; AID 652163;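 active means mean inhibition of at least 70% across replicates, with every replicate also reaching that level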
Target sequence (P26447 whole entry, looked up): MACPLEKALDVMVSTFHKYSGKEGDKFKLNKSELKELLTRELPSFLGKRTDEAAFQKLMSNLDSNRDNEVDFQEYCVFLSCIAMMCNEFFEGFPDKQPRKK
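Compound dosing: one dose per compound; test system: human S100A4 monomer with TAMRA-labelled myosin IIA peptide; probe or stimulus: TAMRA-labelled myosin IIA heavy-chain peptide probe, 5 nM; medium: HEPES buffer with Ca2+, pH 7.2; schedule: 5 min incubation before reading; benchmarks: neutral control DMSO, positive control TFP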
SIRT5 inh – sirtuin-5 (human) deacylase inhibition; Q9NXA8; Purified SirT5, succinyl-peptide AMC, trypsin-coupled fluorescence; inhibition, % at 15 µM; 330,000 compounds, 1.1% hits; AID 652115; in the data active means inhibition above about 15%
Target sequence (Q9NXA8 whole entry, looked up): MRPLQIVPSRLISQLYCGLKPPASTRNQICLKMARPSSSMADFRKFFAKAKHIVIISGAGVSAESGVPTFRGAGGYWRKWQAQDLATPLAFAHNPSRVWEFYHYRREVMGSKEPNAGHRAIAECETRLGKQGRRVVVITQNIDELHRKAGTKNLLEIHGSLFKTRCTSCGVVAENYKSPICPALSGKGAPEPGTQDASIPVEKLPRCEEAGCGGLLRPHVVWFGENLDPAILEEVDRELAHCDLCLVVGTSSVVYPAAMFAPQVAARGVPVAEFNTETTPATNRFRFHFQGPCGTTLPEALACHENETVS
PGC1a acetyl inh – PGC1a acetylation modulation, inhibitor mode; inhibition, % at 15.6 µM; U2OS PGC1a acetylation, AlphaScreen anti-acetyl-lysine; with virally co-expressed GCN5 acetyltransferase; 350,000 compounds, 0.17% hits;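 active means every replicate shows inhibition of at least 40%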
Numbers stand for hits; i = inactive; nt = no result given. Compounds with a hit are over-represented: about 3% of the library has one in this group of screens.

SMILES	rRNA inh HTS	C2C12 statin	Cneo AK release	S100A4 MyoIIA	SIRT5 inh	PGC1a acetyl inh
CC(C)CC#Cc1ccc([C@H]2[C@@H](CO)N3C(=O)CN(C(=O)Nc4cc(F)ccc4F)C[C@@H]23)cc1	i	nt	nt	i	i	i
COCCn1nnnc1CN(CCc1ccc(OC)c(OC)c1)Cc1cc2ccc(C)cc2[nH]c1=O	nt	103	nt	nt	nt	i
O=C(Cc1ccccc1)N1CC[C@H]2[C@H](CO)Nc3ccc(-c4ccccc4)cc3[C@H]21	i	i	i	i	i	i
CCOC(=O)c1c(CSC(=N)N)n(C)c2cc(Br)c(OC(C)=O)cc12	-27.0	nt	nt	i	i	nt
COc1ccccc1NC(=O)CCS(=O)(=O)c1ccccc1	i	nt	nt	i	nt	i
Cc1ccc(-c2nc3c(Cl)cc(C(F)(F)F)cn3c2Cc2ccccc2)cc1	i	i	i	i	15.2	i
CCc1ccc2[nH]c(=O)c(CN(CCN3CCCC3)C(=O)NC3CCCCC3)cc2c1	nt	95	i	nt	nt	i
C[C@H](CO)N1C[C@H](C)[C@H](CN(C)C(=O)c2ccccc2)Oc2ncc(C3=CCCCC3)cc2C1=O	i	i	i	i	i	i
O=Cc1[nH]c2ccccc2c1N(C(=O)CCl)c1ccc([N+](=O)[O-])cc1	-55	nt	i	i	i	i
CC(C)C#Cc1ccc([C@H]2[C@@H](CO)N3C(=O)CN(C(=O)NC4CCCCC4)C[C@@H]23)cc1	i	nt	nt	i	i	nt
O=C(OCc1ccccc1)c1ccc(NCc2cc(O)ccc2O)cc1	-36	nt	nt	i	nt	i
Cc1ccccc1-c1ccc2c(c1)O[C@H](CN(C)C(=O)Nc1ccc(F)cc1)[C@H](C)CN([C@@H](C)CO)S2(=O)=O	i	i	nt	nt	nt	i
C[C@H](CO)N1C[C@H](C)[C@H](CN(C)C(=O)Nc2ccc3c(c2)OCO3)Oc2ncc(C#CC(C)(C)O)cc2C1=O	i	i	113	i	i	i
CC(C)CC#Cc1ccc2c(c1)O[C@H](CN(C)Cc1cccnc1)[C@@H](C)CN([C@@H](C)CO)S2(=O)=O	i	i	nt	nt	18	i
COc1ccc2c3c([nH]c2c1)[C@@H](CO)N(C(=O)c1ccncc1)CC31CCN(C(=O)c2ccncc2)CC1	i	nt	nt	i	i	i
CCOC(=O)CCCc1ccc(/C(C)=N/NC(N)=S)cc1	-44	nt	nt	i	i	nt
C[C@@H]1CCCCO[C@H](CN(C)Cc2ccc(C(=O)O)cc2)[C@H](C)CN([C@H](C)CO)C(=O)c2cc(NS(=O)(=O)c3cccs3)ccc2O1	i	nt	i	i	20.8	i
COCC(=O)N1C[C@H]2[C@@H](c3ccccc31)[C@H](CO)N2C(=O)C1CCCC1	i	i	i	i	i	i
O=C(NC(=S)Nc1cc(C(F)(F)F)ccc1Cl)c1ccccc1	nt	i	i	nt	nt	i
CCC(=O)N1CCC2(CC1)CN(C(=O)c1ccccn1)[C@@H](CO)c1c2c2ccc(OC)cc2n1C	i	nt	nt	nt	nt	nt
COCC(=O)Nc1ccc2c(c1)C(=O)N(C)[C@@H]1CC[C@@H](CC(=O)NCC3CC3)O[C@H]1CO2	i	i	i	i	i	i
O=C(CSc1ccccc1C(=O)O)NCc1ccccc1	i	i	i	i	15.3	i
C[C@H](O)C#Cc1cnc2c(c1)C(=O)N([C@H](C)CO)C[C@@H](C)[C@@H](CN(C)CC1CCOCC1)O2	i	i	i	i	i	i
C[C@@H]1CCCCO[C@H](CN(C)Cc2ccc(C(F)(F)F)cc2)[C@H](C)CN([C@H](C)CO)C(=O)c2cc(NC(=O)c3ccncc3)ccc2O1	i	i	i	i	20.3	nt
CCC(=O)NC(=S)Nc1ccccc1OC	nt	133.1	i	nt	nt	i
SMILES	rRNA inh HTS	C2C12 statin	Cneo AK release	S100A4 MyoIIA	SIRT5 inh	PGC1a acetyl inh
COc1ccc(C#Cc2cnc3c(c2)C(=O)N([C@H](C)CO)C[C@H](C)[C@H](CN(C)C)O3)cc1	i	i	i	i	i	i
C[C@@]12CCC=C[C@H]1[C@H](c1ccc3ccccc3c1)N(Cc1ccccc1)C2=O	i	i	i	i	nt	i
C[C@@H]1CN([C@H](C)CO)C(=O)c2cc(NS(=O)(=O)c3cccs3)ccc2O[C@H]1CN(C)Cc1ccc(C(F)(F)F)cc1	i	i	i	i	i	i
C[C@@H]1CN([C@@H](C)CO)C(=O)c2cc(C#CCc3ccccc3)cnc2O[C@@H]1CN(C)CC1CC1	i	nt	nt	121	i	i
C[C@@H]1CN([C@H](C)CO)C(=O)c2cccc(NC(=O)Nc3ccc(C(F)(F)F)cc3)c2O[C@H]1CN(C)C(=O)Nc1cccc2ccccc12	i	nt	i	i	27	i
CCn1c(=O)c(C(=O)CN2CCN(S(=O)(=O)c3ccc(C)cc3C)CC2)c(N)n(Cc2ccccc2)c1=O	i	nt	i	i	23	nt
Cc1nnc(SCc2ccc(Cl)c(Cl)c2)s1	nt	i	nt	i	i	i
COc1ccc(C(=O)Nc2ccc3[nH]ccc3c2)cc1OC	i	i	i	i	i	i
CCOC(=O)C1=C(C)NC(SCC(N)=O)=C(C#N)C1c1cccs1 (centres undefined)	nt	i	nt	nt	nt	i
Cc1ccc(S(=O)(=O)N2[C@@H](c3cccc(Cl)c3)C(C(=O)O)=CC[C@H]2c2cccc(C)c2)cc1	-22.6	i	i	i	nt	nt
CSCc1cc(C(=O)NC2CC2)c(N)s1	i	nt	nt	73.9	i	nt
O=C(NC(=S)Nc1cc(Cl)ccc1N1CCOCC1)c1ccccc1[N+](=O)[O-]	i	nt	339.9	i	i	nt
COC(=O)c1ccc(/C=N/NC(=O)CNc2cccc(C)c2)cc1	i	nt	nt	i	24.1	i
CCn1cc(C(=O)NCc2cccc(F)c2)c(=O)c2cc(F)c(N3CCN(C(=O)c4ccco4)CC3)cc21	nt	79	i	nt	nt	i
Cc1ccc2cc(CN(CCc3ccccc3)C(=S)NCCCN(C)C)c(=O)[nH]c2c1	i	i	i	i	i	i
CCCNC(=O)C[C@@H]1C[C@H]2c3cc(NS(=O)(=O)c4cccc(OC)c4)ccc3O[C@H]2[C@@H](CO)O1	i	i	i	i	i	i
COc1ccc(C=O)c2[nH]c3c(Cl)ncnc3c12	i	i	i	i	16.9	i
CC(=O)N1C[C@@H]2C(c3ccc(Br)cc3)[C@H](C1)N2C(=O)NC(C)C (some centres undefined)	i	nt	nt	nt	nt	nt
Cc1noc(C)c1NC(=O)Nc1ccc2c(c1)CC(=O)N([C@@H](C)CO)C[C@@H](C)[C@H](CN(C)S(=O)(=O)c1ccc(F)cc1)O2	i	i	i	i	i	i
CC(C)CC#Cc1ccc2c(c1)O[C@@H](CN(C)Cc1ccc3c(c1)OCO3)[C@@H](C)CN([C@@H](C)CO)S2(=O)=O	i	i	i	i	14	i
COc1ccc(Oc2nc(-c3ccccn3)ncc2OC)cc1	-27.9	nt	nt	i	i	nt
CCCc1n[nH]c2c1/C(=N/O)CC(c1ccccc1)C2 (centres undefined)	nt	nt	i	nt	nt	i
Cc1ccc(S(=O)(=O)Nc2ccc3c(c2)C(=O)N([C@@H](C)CO)C[C@H](C)[C@@H](CN(C)CC2CCCCC2)OCCCC[C@H](C)O3)cc1	i	nt	i	i	i	i
